Activity and inhibition data for 6 molecules are collected here from ChEMBL document CHEMBL4219067, “Synthesis and activity evaluation of a series of cholanamides as modulators of the liver X receptors” (Bioorg Med Chem, 2018).

Holding throughout (type): cell-based
In test [1] the target is T1, Oxysterols receptor LXR-alpha (Homo sapiens) (UniProt Q13133).
T1 sequence (whole entry): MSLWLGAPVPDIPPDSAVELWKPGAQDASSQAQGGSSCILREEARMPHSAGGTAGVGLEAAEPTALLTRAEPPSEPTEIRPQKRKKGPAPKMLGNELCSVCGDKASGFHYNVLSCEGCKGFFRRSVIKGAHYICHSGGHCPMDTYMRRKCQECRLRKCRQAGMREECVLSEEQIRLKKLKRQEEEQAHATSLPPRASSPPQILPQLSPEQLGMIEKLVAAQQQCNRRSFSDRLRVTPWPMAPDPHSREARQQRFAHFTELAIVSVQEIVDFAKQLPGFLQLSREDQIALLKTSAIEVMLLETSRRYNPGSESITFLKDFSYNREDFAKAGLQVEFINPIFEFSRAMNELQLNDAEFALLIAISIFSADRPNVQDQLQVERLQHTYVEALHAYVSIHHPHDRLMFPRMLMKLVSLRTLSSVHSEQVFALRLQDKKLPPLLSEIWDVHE
As to the kind of experiment: Agonist activity at human full length LXRalpha expressed in […] cells co-expressing human pSG5/RXRalpha at 10 uM after 18 hrs by luciferase reporter gene assay relative to GW3965. The gist of the method:
(§1)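 BHK21 cells co-transfected with an RXR plasmid, a full-length human LXRα or LXRβ expression vector and the pGL3/LRELuc reporter. Steroids were added alone at 10 µM and luciferase activity was read. Activity is expressed as % induction relative to GW3965 1 µM (100%). Means ± S.E. of 3 independent experiments; one-way ANOVA with Dunnett's test versus the no-steroid control.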

Test [2] has as its target T2, Oxysterols receptor LXR-beta (Homo sapiens) (UniProt P55055).
T2 sequence (whole entry): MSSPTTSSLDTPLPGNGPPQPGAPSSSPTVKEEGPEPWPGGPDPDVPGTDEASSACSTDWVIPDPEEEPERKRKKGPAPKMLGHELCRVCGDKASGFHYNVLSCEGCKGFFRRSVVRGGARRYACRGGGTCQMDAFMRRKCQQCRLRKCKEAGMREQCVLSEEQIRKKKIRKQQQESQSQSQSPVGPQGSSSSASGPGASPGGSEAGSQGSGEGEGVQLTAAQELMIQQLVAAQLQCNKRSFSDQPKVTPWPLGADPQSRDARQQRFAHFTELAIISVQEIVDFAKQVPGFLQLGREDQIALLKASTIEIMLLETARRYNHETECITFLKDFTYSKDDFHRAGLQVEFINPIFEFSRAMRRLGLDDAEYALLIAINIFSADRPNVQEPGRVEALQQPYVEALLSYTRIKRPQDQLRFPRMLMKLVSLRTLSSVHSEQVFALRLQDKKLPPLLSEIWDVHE
The test is described as follows: Antagonist activity at human full length LXRbeta expressed in […] cells co-expressing human pSG5/RXRalpha assessed as inhibition of GW3965-induced receptor activation at 10 uM after 18 hrs by luciferase reporter gene assay. The method in brief:
(§2)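 Antagonist mode in BHK21 cells co-transfected with an RXR plasmid, a full-length human LXRα or LXRβ vector and the pGL3/LRELuc luciferase reporter. Steroids at 10 µM were co-administered with the synthetic agonist GW3965. Luciferase output is given as % of the GW3965 1 µM response. Means ± S.E., n=3 independent experiments; Dunnett's test after one-way ANOVA.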

Test [3] has as its target T1, Oxysterols receptor LXR-alpha (Homo sapiens). The test is described as follows: Antagonist activity at human full length LXRalpha expressed in […] cells co-expressing human pSG5/RXRalpha assessed as inhibition of GW3965-induced receptor activation at 10 uM after 18 hrs by luciferase reporter gene assay. The gist of the method:
as §2
For orientation: A reporter such as luciferase makes a cellular process visible.

The target of test [4] is T2, Oxysterols receptor LXR-beta (Homo sapiens). The test is described as follows: Agonist activity at human full length LXRbeta expressed in […] cells co-expressing human pSG5/RXRalpha at 10 uM after 18 hrs by luciferase reporter gene assay relative to GW3965. The method in brief: as §1

Calls of active or inactive are those of the source. The calls are words filed in the database; no cut-off is given here.

Turning to `C[C@H](CCC(=O)N(C)C)[C@H]1CC[C@H]2[C@@H]3CC=C4C[C@@H](O)CC[C@]4(C)[C@H]3CC[C@]12C`, the result in test [1] and in test [4] was Active. Also, the inhibition entry in test [2] and in test [3] was “Active” each time.

Regarding `C[C@H](CCC(=O)N(C)C)[C@H]1CC[C@H]2[C@@H]3C[C@H](O)[C@@H]4C[C@H](O)CC[C@]4(C)[C@H]3CC[C@]12C`, the inhibition result in test [2] and in test [3] was “Active” throughout. Moreover, the outcome in test [4] was Active.

Regarding `C[C@H](CCC(=O)N(C)C)[C@H]1CC[C@H]2[C@@H]3C[C@@H]4OC[C@@]5(CC[C@@H](O)C=C45)[C@H]3CC[C@]12C`, the outcome in test [1] was Active. For the same molecule, in test [2], the inhibition result was “inactive”.

Turning to `C[C@H](CCC(=O)N(C)C)[C@H]1CC[C@H]2[C@@H]3CC[C@H]4C[C@@H](O)[C@@H]5C[C@]4(CO5)[C@H]3CC[C@]12C`, the outcome in test [1] and in test [4] was inactive. The inhibition result in test [2] and in test [3] was “Active” each time.

`C[C@H](CCC(=O)N(C)C)[C@H]1CC[C@H]2[C@@H]3CC[C@@H]4C[C@H](O)CC[C@]4(C)[C@H]3CC[C@]12C`: the outcome in test [1] was Active. For the same molecule, in test [4], the result was inactive.

In the case of `C[C@H](CCC(=O)N(C)C)[C@H]1CC[C@H]2[C@@H]3CC[C@H]4C[C@H](O)[C@@H]5C[C@]4(CO5)[C@H]3CC[C@]12C`, the outcome in test [1] and in test [4] was inactive. Besides, the inhibition result in test [2] and in test [3] was “Active” each time.
